Screening data deposited in PubChem BioAssay by The Scripps Research Institute Molecular Screening Center.
Shown are actives, neighbours in structure and some others; about 4.5% of the full set was active somewhere.
CHO parental Ca: counter-screen: ATP calcium response change in parental CHO cells; parental CHO-K1, ATP-induced calcium, Fluo-8 fluorescence; inhibition, % at 5.6 µM; hit rate 0.63% among 330,000;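 active = inhibition above that plate's mean sample inhibition plus 3 SD, cut at about 26% in these data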
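Test system: untransfected parental CHO cell line. Compound: one dose, 5.6 µM nominal. Detection: intracellular calcium via Fluo-8 no-wash fluorescent dye. Measure: % inhibition. Benchmarks: ATP-challenged DMSO wells low, unchallenged DMSO wells high.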
OX1R antag-1: blocks the human orexin 1 receptor; O43613; inhibition, % at 6.6 µM; hit rate 1.8% among 330,000; OX1R-expressing cells, FRET antagonist read-out; AID 485270; in the data active = inhibition mostly above about 38%, no sharp cut-off; inactive = mostly below about 40%
Target sequence (O43613 whole entry, looked up): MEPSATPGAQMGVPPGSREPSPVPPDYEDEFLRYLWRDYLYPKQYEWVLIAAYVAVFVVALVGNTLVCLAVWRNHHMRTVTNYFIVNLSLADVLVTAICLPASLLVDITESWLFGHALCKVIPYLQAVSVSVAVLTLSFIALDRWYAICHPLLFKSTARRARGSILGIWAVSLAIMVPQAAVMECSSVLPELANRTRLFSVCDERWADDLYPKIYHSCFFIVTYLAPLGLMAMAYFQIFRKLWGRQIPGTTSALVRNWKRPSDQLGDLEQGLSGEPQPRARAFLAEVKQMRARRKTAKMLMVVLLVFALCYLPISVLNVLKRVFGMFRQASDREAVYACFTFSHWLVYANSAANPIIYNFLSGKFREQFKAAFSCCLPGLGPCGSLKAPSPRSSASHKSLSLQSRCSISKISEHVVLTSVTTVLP
GPR7 antag: blocks human GPR7 receptor signaling. hit rate 1.1% among 290,000. AID 1861. GPR7-expressing cells, fluorescence antagonist assay. P48145. inhibition, % at 4.4 µM; in the data active = inhibition above about 16%, passing the limit was not always enough;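 note: cells stimulated with the agonist NPW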
TAAR1 antag: antagonists of human TAAR1 | Q96RJ0 | CHO RD-HGA16 TAAR1, Fluo-8 calcium fluorescence, antagonist | inhibition, % at 3 µM | hit rate 1.5% among 360,000 | AID 624466;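 active = inhibition above a per-plate cutoff, the mean inhibition of test compounds on that plate plus 3 SD, cut at about 49% in these data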
Target sequence (Q96RJ0 whole entry, looked up): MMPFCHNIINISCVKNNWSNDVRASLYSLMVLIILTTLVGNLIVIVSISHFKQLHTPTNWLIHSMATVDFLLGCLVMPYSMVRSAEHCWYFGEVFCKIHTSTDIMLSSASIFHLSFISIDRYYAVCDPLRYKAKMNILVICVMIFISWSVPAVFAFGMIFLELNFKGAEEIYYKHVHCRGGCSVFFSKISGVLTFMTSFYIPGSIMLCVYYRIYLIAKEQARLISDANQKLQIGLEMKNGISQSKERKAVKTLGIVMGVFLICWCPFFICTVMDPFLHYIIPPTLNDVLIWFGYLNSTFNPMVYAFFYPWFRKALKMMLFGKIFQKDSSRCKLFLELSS
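Material: CHO RD-HGA16 cells bearing hTAAR1; compound dosing: one-point dosing, 3 µM nominal final; schedule: dye loading 75 min at 37 °C, then 30 min room temperature; measured by: calcium fluorescence with Fluo-8; control set: vehicle and agonist controls; replication: n of 1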
OX1R antag-2: human HCRTR1 antagonism | inhibition, % at 5 µM | CHO/OX1R cells, Fluo-8 calcium fluorescence, orexin A | O43613 | AID 434989 | hit rate 0.43% among 330,000;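 active = inhibition above its plate's threshold, mean inhibition of all tested compounds on the plate plus 3 SD, cut at about 37% in these data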
TAAR1 ag: human TAAR1 agonism. hit rate 0.99% among 360,000. activation, % at 3 µM. AID 624467. CHO RD-HGA16 TAAR1, Fluo-8 calcium fluorescence; vehicle wells 0%, saturating PEA agonist 100%. Q96RJ0;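 active = activation above the mean activation of all test compounds in the run plus 3 SD, cut at about 38% in these data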
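Benchmarks: low control DMSO, high control PEA (EC100); System: CHO RD-HGA16 cells carrying human TAAR1 plus Gα16; Detection: Fluo-8 fluorescence, 5 s baseline then 140 s kinetic read; Schedule: 17-24 h plating, Fluo-8 75 min 37 °C, 30 min RT; Read-out basis: % activation from peak over basal fluorescence ratio, DMSO-to-PEA scaled.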
TAAR1 ag conf: confirmation of human TAAR1 agonists; activation, % at 3 µM; CHO RD-HGA16 TAAR1, Fluo-8 calcium fluorescence; scaled: DMSO 0%, maximal phenethylamine 100%; shares compounds with TAAR1 ag; AID 651783; hit rate 82% among 2,400;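 active = activation above a cutoff set at the run's mean compound activation plus 3 SD, cut at about 39% in these data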
Ga16 ag counter: nonselective agonist in parental cells, TAAR1 agonist counter-screen. CHO-Ga16 parental, Fluo-8 calcium fluorescence; normalized to maximal ATP response, DMSO zero. hit rate 50% among 2,400. activation, % at 3 µM. shares compounds with TAAR1 ag;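 active = activation above the run cutoff, the mean activation over all tested wells plus 3 SD, cut at about 12% in these data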
TAAR1 desensitize: TAAR1 response desensitization, agonist counter-screen; shares compounds with TAAR1 ag; CHO RD-HGA16 hTAAR1, Fluo-8 calcium, beta-PEA response inhibition; inhibition, % at 3 µM; hit rate 46% among 2,400;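 active = inhibition above the run cutoff, the mean inhibition of all test compounds plus 3 SD, cut at about 49% in these data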;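 note: beta-PEA stimulus applied at its EC80; loss of beta-PEA calcium signal after compound pretreatment read as receptor desensitization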
Ga16 nonsel ant: nonselective Ga16 antagonism, counter-screen; shares compounds with TAAR1 ag; inhibition, % at 3 µM; AID 651952; CHO-Ga16 ATP-induced calcium, Fluo-8 fluorescence; hit rate 39% among 2,400;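 active = inhibition above the plate's mean compound inhibition plus 3 SD, computed per plate, cut at about 22% in these data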
Numbers stand for hits.

Results for CCCCc1c(-c2ccc(OC)c(OC)c2)ncn1CCc1ccccc1OC ?
TAAR1 antag: 58.0; TAAR1 ag: 59.2; TAAR1 ag conf: 64.3; Ga16 ag counter: inactive; TAAR1 desensitize: 68.0; Ga16 nonsel ant: 41.9

How did O=C1C(Cl)=C(NCC2CCCO2)C(=O)N1CCc1ccccc1 (stereo not drawn) do in these assays?
CHO parental Ca: inactive; OX1R antag-1: inactive; GPR7 antag: inactive; TAAR1 antag: inactive; OX1R antag-2: inactive; TAAR1 ag: 74.2; TAAR1 ag conf: 51.5; Ga16 ag counter: inactive; TAAR1 desensitize: inactive; Ga16 nonsel ant: inactive

Results for CCOc1ccccc1N1CCN(Cc2cn[nH]c2-c2ccc(F)cc2)CC1 ?
CHO parental Ca: inactive; OX1R antag-1: inactive; GPR7 antag: inactive; TAAR1 antag: inactive; OX1R antag-2: inactive; TAAR1 ag: 95; TAAR1 ag conf: 83; Ga16 ag counter: 41; TAAR1 desensitize: inactive; Ga16 nonsel ant: inactive

How did N#Cc1ccc(N=c2ssnc2Cl)cc1 do in these assays?
CHO parental Ca: inactive; OX1R antag-1: inactive; GPR7 antag: inactive; TAAR1 antag: inactive; OX1R antag-2: inactive; TAAR1 ag: 47.6; TAAR1 ag conf: 52.8; Ga16 ag counter: 44.0; TAAR1 desensitize: inactive; Ga16 nonsel ant: 25.3

What do the screens show for `CCOCCCNc1ccc(N2C(=O)C3CCCCC3C2=O)cc1[N+](=O)[O-]` (stereo not drawn)?
CHO parental Ca: inactive; OX1R antag-1: inactive; GPR7 antag: inactive; TAAR1 antag: inactive; OX1R antag-2: inactive; TAAR1 ag: 44; TAAR1 ag conf: inactive; Ga16 ag counter: inactive; TAAR1 desensitize: inactive; Ga16 nonsel ant: inactive

Results for O=C(Cc1ccc(NC(=O)C2CCN(C(=O)C3CCCC3)CC2)cc1)Nc1cccc(C(=O)N2CCCCC2)c1 ?
TAAR1 antag: inactive; TAAR1 ag: inactive

What do the screens show for `CN(C)C=Nc1c(Br)cc(Br)c2nonc12`?
CHO parental Ca: 64; OX1R antag-1: inactive; GPR7 antag: inactive; TAAR1 antag: 78; OX1R antag-2: 58; TAAR1 ag: 87; TAAR1 ag conf: 48; Ga16 ag counter: 73; TAAR1 desensitize: 56; Ga16 nonsel ant: 66

How did COC(=O)[C@]12CCCCC=C1N(Cc1ccco1)C(=O)[C@H](CC(=O)N1CCC(c3ccccc3)CC1)C2 do in these assays?
TAAR1 antag: inactive; TAAR1 ag: inactive

What do the screens show for `NC(N)=N/N=C(\N=Nc1ccccc1)c1ccc(Cl)cc1`?
TAAR1 antag: inactive; TAAR1 ag: 49.0; TAAR1 ag conf: 76.3; Ga16 ag counter: 37.8; TAAR1 desensitize: 76.9; Ga16 nonsel ant: 49.8

What do the screens show for `Cn1cc(C(=O)c2cccc(Cl)c2)cc1C#N`?
CHO parental Ca: inactive; OX1R antag-1: inactive; GPR7 antag: inactive; TAAR1 antag: inactive; OX1R antag-2: inactive; TAAR1 ag: inactive

Results for O=C(CCN1CCC(c2ccccc2)C1)c1cccs1 (stereo not drawn) ?
CHO parental Ca: inactive; OX1R antag-1: inactive; GPR7 antag: inactive; TAAR1 antag: 91.9; OX1R antag-2: inactive; TAAR1 ag: 100.1; TAAR1 ag conf: 100.1; Ga16 ag counter: inactive; TAAR1 desensitize: 94.8; Ga16 nonsel ant: inactive

What do the screens show for `O=C(CNCCc1ccccc1)N1CCc2ccccc2C1`?
CHO parental Ca: inactive; OX1R antag-1: inactive; GPR7 antag: inactive; TAAR1 antag: inactive; OX1R antag-2: inactive; TAAR1 ag: 81.0; TAAR1 ag conf: 99.0; Ga16 ag counter: inactive; TAAR1 desensitize: 89.0; Ga16 nonsel ant: inactive

Results for CC(C)Cc1ccc(C(C)NC(=O)c2ccc(=O)[nH]c2)cc1 (stereo not drawn) ?
CHO parental Ca: inactive; OX1R antag-1: inactive; GPR7 antag: inactive; TAAR1 antag: inactive; OX1R antag-2: inactive; TAAR1 ag: 91; TAAR1 ag conf: 94; Ga16 ag counter: 49; TAAR1 desensitize: 49; Ga16 nonsel ant: 38

What do the screens show for `Cc1cc2ncn(S(=O)(=O)c3ccc(S(N)(=O)=O)cc3)c2cc1C`?
TAAR1 antag: inactive; TAAR1 ag: inactive

How did COC(=O)[C@@]12C[C@@H](CC(=O)N3CCC(c4ccccc4)CC3)C(=O)N(CCc3ccc(OC)c(OC)c3)C1=CCC(C)(C)C2 do in these assays?
TAAR1 antag: inactive; TAAR1 ag: inactive

What do the screens show for `CC(C)CN(C(=O)c1cccc(S(=O)(=O)N2CCN(Cc3ccccc3)CC2)c1)C1CCS(=O)(=O)C1` (stereo not drawn)?
CHO parental Ca: inactive; OX1R antag-1: inactive; TAAR1 antag: inactive; OX1R antag-2: inactive; TAAR1 ag: inactive

How did CC(C)CC(C(=O)N1CCc2ccccc2C1)N1C(=O)c2ccccc2C1=O (stereo not drawn) do in these assays?
CHO parental Ca: inactive; OX1R antag-1: inactive; GPR7 antag: 19.8; TAAR1 antag: inactive; OX1R antag-2: inactive; TAAR1 ag: 75.5; TAAR1 ag conf: 76.9; Ga16 ag counter: inactive; TAAR1 desensitize: 65.0; Ga16 nonsel ant: inactive

Results for CC(=O)C1CCC2C3CC=C4CC(SC(=N)N)CCC4(C)C3CCC12C (stereo not drawn) ?
TAAR1 antag: 81; TAAR1 ag: 84; TAAR1 ag conf: 111; Ga16 ag counter: 69; TAAR1 desensitize: 91; Ga16 nonsel ant: 53

What do the screens show for `O=C(COC(=O)c1ccc([N+](=O)[O-])o1)NCc1ccccc1`?
CHO parental Ca: inactive; OX1R antag-1: inactive; TAAR1 antag: inactive; OX1R antag-2: inactive; TAAR1 ag: inactive

Results for COc1ccc(C(=O)NC(=S)NNC(=O)c2ccccc2C)cc1 ?
CHO parental Ca: inactive; OX1R antag-1: inactive; TAAR1 antag: 92; OX1R antag-2: inactive; TAAR1 ag: 170; TAAR1 ag conf: 143; Ga16 ag counter: 105; TAAR1 desensitize: 98; Ga16 nonsel ant: 75

Results for CCCOc1ccc(F)cc1-c1cc(C(=O)NCc2cccc(Cl)c2)[nH]n1 ?
TAAR1 antag: inactive; TAAR1 ag: inactive
